pKi: −log10 of the molar value.

For 17 molecules, inhibition, Ki and Uptake results are on record in ChEMBL document CHEMBL1135929, “Investigation of potential bioisosteric replacements for the carboxyl groups of peptidomimetic inhibitors of protein tyrosine phosphatase 1B: identification of a tetrazole-containing inhibitor with cellular activity” (J Med Chem, 2002).

For experiment [1], the target named is Receptor-type tyrosine-protein phosphatase F (Homo sapiens) (UniProt P10586). Description: Percent inhibition against Protein-tyrosine phosphatase Lar at 100 uM. In a few lines:
(§1)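 For specificity screening, recombinant purified LAR and SHP-2 were each tested with compound at 100 µM, reported as % inhibition.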

Experiment [2] has as its target T1, Tyrosine-protein phosphatase non-receptor type 1 (Homo sapiens, UniProt P18031).
T1 sequence (P18031 whole entry): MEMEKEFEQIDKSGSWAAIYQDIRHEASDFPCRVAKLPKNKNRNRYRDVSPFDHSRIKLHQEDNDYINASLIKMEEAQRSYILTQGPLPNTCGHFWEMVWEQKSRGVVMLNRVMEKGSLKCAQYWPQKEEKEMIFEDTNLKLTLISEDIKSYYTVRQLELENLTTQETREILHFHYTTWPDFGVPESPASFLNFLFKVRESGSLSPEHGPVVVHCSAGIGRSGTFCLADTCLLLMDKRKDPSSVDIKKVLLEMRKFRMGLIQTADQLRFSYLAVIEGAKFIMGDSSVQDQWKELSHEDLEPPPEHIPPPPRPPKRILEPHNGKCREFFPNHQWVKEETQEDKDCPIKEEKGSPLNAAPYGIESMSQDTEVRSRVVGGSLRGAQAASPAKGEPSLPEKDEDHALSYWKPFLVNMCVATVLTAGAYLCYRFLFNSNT
Description: Inhibition constant of compound against Protein-tyrosine phosphatase 1B.

Experiment [3] addresses T2, Tyrosine-protein phosphatase non-receptor type 11 (Homo sapiens) (UniProt Q06124).
T2 sequence (whole entry): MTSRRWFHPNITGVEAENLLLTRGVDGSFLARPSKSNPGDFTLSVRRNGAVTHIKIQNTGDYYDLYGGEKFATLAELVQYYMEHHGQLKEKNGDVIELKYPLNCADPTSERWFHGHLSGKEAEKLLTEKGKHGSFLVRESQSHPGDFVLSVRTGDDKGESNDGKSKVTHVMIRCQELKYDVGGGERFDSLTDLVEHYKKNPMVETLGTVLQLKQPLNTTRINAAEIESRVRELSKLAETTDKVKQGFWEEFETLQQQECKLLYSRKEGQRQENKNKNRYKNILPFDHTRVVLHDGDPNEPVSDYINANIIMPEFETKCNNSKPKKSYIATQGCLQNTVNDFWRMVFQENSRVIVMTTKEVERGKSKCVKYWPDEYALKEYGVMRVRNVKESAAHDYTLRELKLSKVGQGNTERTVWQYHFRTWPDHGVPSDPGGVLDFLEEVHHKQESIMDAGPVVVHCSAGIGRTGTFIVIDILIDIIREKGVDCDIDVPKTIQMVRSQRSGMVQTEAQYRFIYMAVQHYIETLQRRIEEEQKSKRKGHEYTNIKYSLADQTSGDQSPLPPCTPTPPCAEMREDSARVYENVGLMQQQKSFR
Description: Percent inhibition against Tyrosine phosphatase SHP2 at 100 uM. Put shortly: as §1

In experiment [4] the target is T3, Tyrosine-protein phosphatase non-receptor type 1 (Homo sapiens) (UniProt P18031).
T3 sequence (whole entry): T1 sequence (P18031 whole entry)
Description: Percent inhibition against Protein-tyrosine phosphatase 1B at a 1 uM concentration.

The target in experiment [5] is T3, Tyrosine-protein phosphatase non-receptor type 1 (Homo sapiens). The experiment in a line: Percent inhibition against Protein-tyrosine phosphatase 1B at a 10 uM concentration.
The target is the same in experiment [6]. Description: Percent inhibition against Protein-tyrosine phosphatase 1B at a 100 uM concentration. Put shortly:
(§2)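 PTP1B inhibition was read as pNPP hydrolysis, with compound at a single fixed concentration and activity given as % inhibition. Some entries were measured on PTP1, the rat homologue of PTP1B.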

Experiment [7] addresses T1, Tyrosine-protein phosphatase non-receptor type 1. Description: Inhibitory constant against Protein-tyrosine phosphatase 1B. In a few lines:
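Competitive inhibition of PTP1B was measured with pNPP as substrate. V vs S data were collected at various inhibitor concentrations, and Ki was computed by the Cornish-Bowden direct linear method.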

The species named for experiment [8] is Rattus norvegicus. Description: Effect of compound (100 µM) on insulin (10 nM)-stimulated 2-deoxyglucose (2-DOG) uptake into L6 myocytes.
The species named for experiment [9] is Rattus norvegicus. The experiment in a line: Effect on basal uptake without insulin into intact cells (L6 myocytes), to that of control cells. The experiment is classed as functional, cell-based.
In experiment [10] the target is T4, Tyrosine-protein phosphatase non-receptor type 1 (Rattus norvegicus) (UniProt P20417).
T4 sequence (whole entry): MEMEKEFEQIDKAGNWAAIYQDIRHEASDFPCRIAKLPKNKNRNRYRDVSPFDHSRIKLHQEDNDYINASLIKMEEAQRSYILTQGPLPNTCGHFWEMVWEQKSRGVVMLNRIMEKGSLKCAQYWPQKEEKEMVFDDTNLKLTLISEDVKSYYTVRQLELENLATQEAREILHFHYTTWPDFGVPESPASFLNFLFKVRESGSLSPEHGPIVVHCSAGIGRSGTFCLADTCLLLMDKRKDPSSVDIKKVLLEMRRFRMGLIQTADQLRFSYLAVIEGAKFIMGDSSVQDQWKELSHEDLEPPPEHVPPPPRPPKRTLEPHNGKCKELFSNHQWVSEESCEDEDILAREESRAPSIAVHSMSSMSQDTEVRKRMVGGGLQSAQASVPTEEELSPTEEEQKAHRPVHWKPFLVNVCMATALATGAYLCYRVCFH
The experiment in a line: Percent inhibition of compound against Protein-tyrosine phosphatase 1B at a 100 uM concentration. In a few lines:
as §2

Experiment [11] addresses Receptor-type tyrosine-protein phosphatase F (Homo sapiens) (UniProt P10586). The experiment in a line: Percent inhibition of compound against Protein-tyrosine phosphatase Lar at 100 uM. Put shortly:
as §1

The target in experiment [12] is Tyrosine-protein phosphatase non-receptor type 11 (SHP-2) (Homo sapiens) (UniProt Q06124). The experiment in a line: Percent inhibition of compound against Tyrosine phosphatase SHP2 at 100 uM.

Sequence of Receptor-type tyrosine-protein phosphatase F (Homo sapiens) (P10586 whole entry): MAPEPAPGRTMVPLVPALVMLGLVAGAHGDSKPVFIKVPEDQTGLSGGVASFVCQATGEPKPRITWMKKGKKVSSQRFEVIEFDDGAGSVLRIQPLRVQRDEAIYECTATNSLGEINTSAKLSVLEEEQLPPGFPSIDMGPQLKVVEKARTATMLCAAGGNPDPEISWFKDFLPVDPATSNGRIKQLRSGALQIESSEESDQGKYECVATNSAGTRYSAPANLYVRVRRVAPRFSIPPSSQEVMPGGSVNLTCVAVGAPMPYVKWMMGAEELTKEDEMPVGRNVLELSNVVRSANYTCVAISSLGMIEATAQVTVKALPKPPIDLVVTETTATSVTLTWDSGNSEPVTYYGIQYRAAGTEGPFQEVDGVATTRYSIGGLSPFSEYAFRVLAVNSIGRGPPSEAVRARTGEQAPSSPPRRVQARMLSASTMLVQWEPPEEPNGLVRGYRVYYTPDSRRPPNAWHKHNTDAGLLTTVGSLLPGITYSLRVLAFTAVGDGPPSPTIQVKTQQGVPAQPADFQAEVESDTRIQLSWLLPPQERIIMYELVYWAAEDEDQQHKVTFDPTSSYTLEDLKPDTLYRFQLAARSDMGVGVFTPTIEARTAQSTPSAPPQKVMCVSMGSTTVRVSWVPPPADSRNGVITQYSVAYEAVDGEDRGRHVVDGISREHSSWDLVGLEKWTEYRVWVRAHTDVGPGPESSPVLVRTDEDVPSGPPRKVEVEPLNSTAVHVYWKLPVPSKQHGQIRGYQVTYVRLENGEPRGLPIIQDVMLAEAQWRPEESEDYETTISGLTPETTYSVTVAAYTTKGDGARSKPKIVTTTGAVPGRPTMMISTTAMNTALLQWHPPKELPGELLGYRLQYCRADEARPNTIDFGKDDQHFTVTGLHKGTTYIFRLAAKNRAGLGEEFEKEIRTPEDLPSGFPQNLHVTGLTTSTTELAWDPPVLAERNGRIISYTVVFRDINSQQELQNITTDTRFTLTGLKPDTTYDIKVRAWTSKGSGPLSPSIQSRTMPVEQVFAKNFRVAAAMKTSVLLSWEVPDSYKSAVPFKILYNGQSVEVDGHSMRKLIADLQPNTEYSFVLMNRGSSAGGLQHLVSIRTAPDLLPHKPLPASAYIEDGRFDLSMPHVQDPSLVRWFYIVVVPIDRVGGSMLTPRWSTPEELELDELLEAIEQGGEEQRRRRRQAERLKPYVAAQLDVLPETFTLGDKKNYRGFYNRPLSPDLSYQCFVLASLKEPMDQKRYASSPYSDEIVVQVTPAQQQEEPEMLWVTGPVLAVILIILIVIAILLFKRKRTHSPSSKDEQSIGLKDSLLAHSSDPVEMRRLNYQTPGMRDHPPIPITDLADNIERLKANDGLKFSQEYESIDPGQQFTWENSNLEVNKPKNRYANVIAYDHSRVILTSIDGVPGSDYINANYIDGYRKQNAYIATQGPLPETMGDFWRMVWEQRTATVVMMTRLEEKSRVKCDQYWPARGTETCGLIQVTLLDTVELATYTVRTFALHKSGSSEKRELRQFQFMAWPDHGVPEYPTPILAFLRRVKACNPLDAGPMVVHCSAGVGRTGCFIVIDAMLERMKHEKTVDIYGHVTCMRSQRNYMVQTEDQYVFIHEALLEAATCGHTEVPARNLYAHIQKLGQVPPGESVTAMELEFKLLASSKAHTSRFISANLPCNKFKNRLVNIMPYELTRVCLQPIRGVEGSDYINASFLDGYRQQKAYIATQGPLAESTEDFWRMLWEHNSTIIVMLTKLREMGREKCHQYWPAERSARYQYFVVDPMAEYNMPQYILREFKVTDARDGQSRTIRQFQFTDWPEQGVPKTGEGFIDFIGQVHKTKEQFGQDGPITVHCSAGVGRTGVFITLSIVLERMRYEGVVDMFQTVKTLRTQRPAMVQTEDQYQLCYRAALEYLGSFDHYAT

A word on the inhibition: it is the drop in the measured response relative to a control, in per cent. One may read the pKi as the negative decadic logarithm of the Ki, by convention in mol/L. Higher therefore signals a small Ki. As to `CCCCCNC(=O)C(Cc1ccc(OCC(=O)O)c(C(=O)O)c1)NC(=O)CCC(=O)O` (stereo unspecified), the inhibition came out at 0% in [1] and 5% in experiment [3]. Also, the pKi in experiment [2] is 5.19.
On to `CCCCCNC(=O)[C@H](Cc1ccc(OCC(=O)NO)c(C(=O)O)c1)NC(=O)[C@H](Cc1ccccc1)NC(=O)OC(C)(C)C`, for which the inhibition in [1] was 1%; in experiment [4], 6%; in experiment [5] it was 8%; in experiment [6], 30%; in [3] it was 4%.
For `CCCCCNC(=O)[C@H](Cc1ccc(OCC(=O)O)c(C#CC(=O)O)c1)NC(=O)[C@H](Cc1ccccc1)NC(=O)OC(C)(C)C`, the inhibition in [1] was 1%; in experiment [4], 1%; in experiment [5] it was 3%; in experiment [6], 16%; in [3] it was 1%.
For the molecule `CCCCCNC(=O)[C@H](Cc1ccc(OCC(=O)OC)c(C(=O)O)c1)NC(=O)[C@H](Cc1ccccc1)NC(=O)OC(C)(C)C`, the inhibition in experiment [1] came to 0%; in experiment [4], 3%; in experiment [5], 5%; in [6], 25%; in experiment [3], 0%.
In the case of `CCCCCNC(=O)C(Cc1ccc(OCC#N)c(C(=O)O)c1)NC(=O)CCC(=O)O` (stereo unspecified), the results for the inhibition in experiment [1], in experiment [6] and in experiment [3] were 0%, 3% and 0%, respectively.
Consider `CCCCCNC(=O)C(Cc1ccc2c(c1)OCCOC2=O)NC(=O)CCC(=O)O` (stereo unspecified), for which the inhibition is 0% in experiment [1], 1% in [6] and 0% in [3].
Regarding `CCCCCNC(=O)[C@H](Cc1ccc(OCC(=O)O)c(C(=O)O)c1)NC(=O)[C@H](Cc1ccccc1)NC(=O)OC(C)(C)C`, the inhibition in experiment [1] came to 0%; in experiment [4], 30%; in [5], 78%; in [6] it was 97%; in experiment [3], 2%. Also, in experiment [7], the negative logarithm of the Ki (pKi) was 5.70.
In the case of `CCCCCNC(=O)[C@H](Cc1ccc(OCC(=O)O)c(-c2cc(O)no2)c1)NC(=O)[C@H](Cc1ccccc1)NC(=O)OC(C)(C)C`, the inhibition in [1] came out at 0%; in [4], 1%; in [5], 1%; in experiment [6], 9%.
On to `CCCCCNC(=O)[C@H](Cc1ccc(OCC(=O)O)c(-c2nn[nH]n2)c1)NC(=O)[C@H](Cc1ccccc1)NC(=O)OC(C)(C)C`, for which the inhibition in [1] is 0%; in [4] it was 27%; in [5], 77%; in experiment [6], 97%; in experiment [3], 1%. For the same molecule, the values for the Uptake in the experiment listed under Rattus norvegicus [8] and in the experiment listed under Rattus norvegicus [9] were 147% and 99%, respectively. In experiment [7], the negative-log Ki (pKi) was 5.70.
As to `CCCCCNC(=O)[C@H](Cc1ccc(OCc2nn[nH]n2)c(C(=O)O)c1)NC(=O)[C@H](Cc1ccccc1)NC(=O)OC(C)(C)C`, the inhibition in experiment [1] was found to be 0%; in experiment [4], 1%; in experiment [5], 3%; in experiment [6], 17%; in experiment [3] it was 5%.
Turning to `CCCCCNC(=O)[C@H](Cc1ccc(OCC(=O)O)c(CCC(=O)O)c1)NC(=O)[C@H](Cc1ccccc1)NC(=O)OC(C)(C)C`, the inhibition was 13% in experiment [1]; 3% in experiment [4]; 4% in experiment [5]; 18% in experiment [6]; 1% in experiment [3].
Take `CCCCCNC(=O)[C@H](Cc1ccc(OCC(=O)O)c(C(=O)NO)c1)NC(=O)[C@H](Cc1ccccc1)NC(=O)OC(C)(C)C`: the inhibition amounted to 3% in experiment [1]; 5% in experiment [4]; 13% in [5]; 54% in experiment [6]; 6% in experiment [3].
On to `CCCCCNC(=O)C(Cc1ccc(OCC(=O)O)c(C(C)=O)c1)NC(=O)CCC(=O)O` (stereo unspecified), for which the inhibition in [10] is 8%; in experiment [11], -2%; in experiment [12], 1%.
On to `CCCCCNC(=O)C(Cc1ccc(OCC(=O)O)c(C#N)c1)NC(=O)CCC(=O)O` (stereo unspecified), for which the inhibition in experiment [1] came to 0%; in experiment [6], 4%; in experiment [3], 0%.
With `CCCCCNC(=O)C(Cc1ccc(OCCO)c(C(=O)O)c1)NC(=O)CCC(=O)O` (stereo unspecified), the results for the inhibition in experiment [1], in [6] and in experiment [3] were 0%, 4% and 0%, respectively.
For `CCCCCNC(=O)[C@H](Cc1ccc(OCC(N)=O)c(C(=O)O)c1)NC(=O)[C@H](Cc1ccccc1)NC(=O)OC(C)(C)C`, the inhibition in [1], in experiment [4], in experiment [5], in [6] and in [3] was 0% in each case.
Turning to `CCCCCNC(=O)[C@H](Cc1ccc(OCC(=O)O)c(C(=O)OC)c1)NC(=O)[C@H](Cc1ccccc1)NC(=O)OC(C)(C)C`, the inhibition in experiment [1] was 0%; in experiment [4], 3%; in [5], 2%; in experiment [6] it was 4%; in [3], 0%.
